Measurements from article PMC2077835 (Drug metabolism and disposition: the biological fate of …, 2006).

Experiments:
[1] = target: CYP2C19 (Homo sapiens, UniProt P33261); assay: DB289 consumption by recombinant CYP2C19; type: in vitro ADME; settings: 3.0 μM DB289, 50 pmol/ml P450, 15 min
How it was run: (§1)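 Baculovirus-insect-cell Supersomes coexpressing human P450 with NADPH-P450 reductase; the CYP2E1 enzyme also had cytochrome b5. 3.0 μM substrate, 50 pmol/ml P450 (100 pmol/ml for CYP2C8 and CYP2C9), in 100 mM phosphate pH 7.4 with 3.3 mM MgCl2 and 1 mM NADPH, 37°C, 15 min. Quenched in ice-cold acidified acetonitrile with deuterated internal standard, then LC/MS/MS. Percent consumed relative to 0 min; control Supersomes; duplicates.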

[2] = target: recombinant human CYP1A1 (Homo sapiens, UniProt P04798); assay: DB289 consumption by recombinant CYP1A1; type: in vitro ADME; settings: 3.0 μM DB289, 50 pmol/ml P450, 15 min
How it was run: as §1

[3] = DB289 consumption in 10 individual HLM samples, correlation analysis; type: in vitro ADME, human; settings: 0.3 μM DB289
How it was run: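 Ten individual human liver microsome samples, each characterised by the supplier for P450 marker activities. Standard NADPH incubations at 37°C began with 0.3 μM substrate. Rate of disappearance measured by LC/MS/MS and plotted against each P450 marker activity. Pearson r calculated; p < 0.05 taken as significant.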

[4] = target: recombinant human CYP1B1 (Homo sapiens, UniProt Q16678); assay: DB289 consumption by recombinant CYP1B1; type: in vitro ADME; settings: 3.0 μM DB289, 50 pmol/ml P450, 15 min
Sequence of recombinant human CYP1B1 (Q16678 whole entry): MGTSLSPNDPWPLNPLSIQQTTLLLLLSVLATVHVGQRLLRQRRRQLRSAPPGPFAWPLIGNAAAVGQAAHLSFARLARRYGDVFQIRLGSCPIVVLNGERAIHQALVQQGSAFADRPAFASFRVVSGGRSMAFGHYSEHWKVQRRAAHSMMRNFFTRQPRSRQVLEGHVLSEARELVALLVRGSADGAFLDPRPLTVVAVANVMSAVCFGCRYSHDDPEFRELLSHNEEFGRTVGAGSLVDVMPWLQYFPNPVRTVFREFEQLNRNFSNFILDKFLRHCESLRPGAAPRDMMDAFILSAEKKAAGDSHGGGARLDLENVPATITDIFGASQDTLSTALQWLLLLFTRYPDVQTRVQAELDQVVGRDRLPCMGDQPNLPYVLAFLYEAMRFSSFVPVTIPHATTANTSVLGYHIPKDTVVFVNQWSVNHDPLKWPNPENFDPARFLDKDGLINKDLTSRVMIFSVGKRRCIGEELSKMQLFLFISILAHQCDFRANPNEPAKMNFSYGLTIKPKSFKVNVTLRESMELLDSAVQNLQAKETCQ
How it was run: as §1

[5] = target: flavin monooxygenase 3 (FMO3) (Homo sapiens, UniProt P31513); assay: Incubation of DB289 with recombinant FMO3; type: in vitro ADME; settings: FMO3 0.5 mg/ml
Sequence of flavin monooxygenase 3 (FMO3) (P31513 whole entry): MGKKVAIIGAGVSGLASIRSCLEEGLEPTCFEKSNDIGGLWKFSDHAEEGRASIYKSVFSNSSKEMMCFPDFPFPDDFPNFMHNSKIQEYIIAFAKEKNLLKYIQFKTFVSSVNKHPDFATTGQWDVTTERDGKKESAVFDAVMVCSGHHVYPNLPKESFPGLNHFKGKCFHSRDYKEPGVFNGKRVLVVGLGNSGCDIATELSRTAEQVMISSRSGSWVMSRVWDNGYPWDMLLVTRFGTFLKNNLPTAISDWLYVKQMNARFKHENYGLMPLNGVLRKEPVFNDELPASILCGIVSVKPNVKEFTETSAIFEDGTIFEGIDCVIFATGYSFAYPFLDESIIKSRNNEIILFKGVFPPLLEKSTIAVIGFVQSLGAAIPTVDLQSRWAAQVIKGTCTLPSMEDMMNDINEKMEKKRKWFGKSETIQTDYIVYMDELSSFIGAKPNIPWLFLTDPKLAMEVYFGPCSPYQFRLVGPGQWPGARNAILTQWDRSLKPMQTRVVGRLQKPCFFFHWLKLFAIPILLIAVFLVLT
How it was run: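 Baculovirus insect-cell-expressed human FMO3 at 0.5 mg/ml. Incubated with substrate under the conditions used for the liver-microsome consumption assay: pH 7.4 phosphate, MgCl2, NADPH, 37°C. Analysed by LC/MS/MS.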

[6] = target: CYP2E1 (Homo sapiens, UniProt P05181); assay: DB289 consumption by recombinant CYP2E1; type: in vitro ADME; settings: 3.0 μM DB289, 50 pmol/ml P450, 15 min
Sequence of CYP2E1 (P05181 whole entry): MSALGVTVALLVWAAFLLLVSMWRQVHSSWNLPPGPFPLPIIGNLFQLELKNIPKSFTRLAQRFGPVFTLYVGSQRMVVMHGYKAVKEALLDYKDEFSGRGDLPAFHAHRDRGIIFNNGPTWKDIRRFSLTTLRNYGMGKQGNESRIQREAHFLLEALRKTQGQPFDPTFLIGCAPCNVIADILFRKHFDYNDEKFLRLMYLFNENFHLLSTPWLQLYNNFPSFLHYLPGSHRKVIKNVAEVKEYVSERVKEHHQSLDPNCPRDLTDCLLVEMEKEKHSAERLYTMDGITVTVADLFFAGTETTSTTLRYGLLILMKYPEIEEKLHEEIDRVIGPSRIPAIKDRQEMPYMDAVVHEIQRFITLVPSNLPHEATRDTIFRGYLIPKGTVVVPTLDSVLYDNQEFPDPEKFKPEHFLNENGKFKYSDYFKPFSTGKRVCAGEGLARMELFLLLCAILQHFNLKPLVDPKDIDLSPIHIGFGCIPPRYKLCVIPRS
How it was run: as §1

[7] = target: recombinant human CYP3A7 (Homo sapiens, UniProt P24462); assay: DB289 consumption by recombinant CYP3A7; type: in vitro ADME; settings: 3.0 μM DB289, 50 pmol/ml P450, 15 min
Sequence of recombinant human CYP3A7 (P24462 whole entry): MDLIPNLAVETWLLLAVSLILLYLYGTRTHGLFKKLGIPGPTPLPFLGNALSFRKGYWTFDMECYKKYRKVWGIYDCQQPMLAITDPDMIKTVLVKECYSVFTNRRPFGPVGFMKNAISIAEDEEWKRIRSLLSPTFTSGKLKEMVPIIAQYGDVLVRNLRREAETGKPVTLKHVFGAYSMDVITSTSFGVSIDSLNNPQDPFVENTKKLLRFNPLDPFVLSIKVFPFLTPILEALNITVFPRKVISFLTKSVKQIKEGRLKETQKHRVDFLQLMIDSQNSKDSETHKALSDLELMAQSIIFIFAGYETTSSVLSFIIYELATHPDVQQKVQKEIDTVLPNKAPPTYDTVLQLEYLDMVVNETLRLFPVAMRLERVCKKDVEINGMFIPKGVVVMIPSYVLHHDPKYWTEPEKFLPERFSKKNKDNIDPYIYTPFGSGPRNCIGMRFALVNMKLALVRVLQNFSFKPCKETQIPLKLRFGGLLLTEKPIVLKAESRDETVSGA
How it was run: (§2)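 A second recombinant panel (Supersomes; the CYP2J2, CYP3A7 and CYP4F forms coexpressed with reductase and cytochrome b5). Each enzyme was incubated alone with 3.0 μM substrate and NADPH in pH 7.4 phosphate/MgCl2 at 37°C for 15 min. Acetonitrile quench with internal standard, centrifugation, LC/MS/MS. Percent consumed normalised to 0 min. Control Supersomes; means of duplicates.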

[8] = target: recombinant human CYP1A2 (Homo sapiens, UniProt P05177); assay: DB289 consumption by recombinant CYP1A2; type: in vitro ADME; settings: 3.0 μM DB289, 50 pmol/ml P450, 15 min
Sequence of recombinant human CYP1A2 (P05177 2-516 limits assumed): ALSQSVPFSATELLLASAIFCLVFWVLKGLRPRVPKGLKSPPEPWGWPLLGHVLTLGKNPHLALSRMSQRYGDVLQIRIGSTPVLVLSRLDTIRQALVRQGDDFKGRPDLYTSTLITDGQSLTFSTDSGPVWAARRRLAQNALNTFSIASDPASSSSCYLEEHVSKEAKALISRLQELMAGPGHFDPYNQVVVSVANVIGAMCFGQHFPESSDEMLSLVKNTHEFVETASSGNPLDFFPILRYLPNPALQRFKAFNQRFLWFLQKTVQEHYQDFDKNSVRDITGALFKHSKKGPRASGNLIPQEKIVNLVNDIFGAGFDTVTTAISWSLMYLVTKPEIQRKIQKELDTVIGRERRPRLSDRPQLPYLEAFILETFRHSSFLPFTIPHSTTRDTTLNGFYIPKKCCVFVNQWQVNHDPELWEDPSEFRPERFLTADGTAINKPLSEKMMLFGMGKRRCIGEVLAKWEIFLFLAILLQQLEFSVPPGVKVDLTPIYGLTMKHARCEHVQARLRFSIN
How it was run: as §1

[9] = target: CYP2A6 (Homo sapiens, UniProt P11509); assay: DB289 consumption by recombinant CYP2A6; type: in vitro ADME; settings: 3.0 μM DB289, 50 pmol/ml P450, 15 min
Sequence of CYP2A6 (P11509 whole entry): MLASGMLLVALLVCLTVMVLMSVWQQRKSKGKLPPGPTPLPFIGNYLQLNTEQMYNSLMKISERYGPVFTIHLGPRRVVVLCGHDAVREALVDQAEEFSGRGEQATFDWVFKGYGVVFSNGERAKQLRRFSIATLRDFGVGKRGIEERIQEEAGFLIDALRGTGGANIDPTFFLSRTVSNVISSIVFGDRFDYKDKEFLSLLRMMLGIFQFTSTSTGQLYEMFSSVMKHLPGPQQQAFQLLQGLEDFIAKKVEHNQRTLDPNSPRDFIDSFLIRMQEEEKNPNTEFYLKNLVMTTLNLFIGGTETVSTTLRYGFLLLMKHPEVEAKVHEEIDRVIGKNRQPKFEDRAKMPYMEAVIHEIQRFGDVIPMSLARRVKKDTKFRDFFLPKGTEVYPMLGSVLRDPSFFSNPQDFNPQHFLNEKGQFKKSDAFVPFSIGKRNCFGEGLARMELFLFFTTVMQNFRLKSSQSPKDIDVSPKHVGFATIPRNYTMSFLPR
How it was run: as §1

[10] = Kinetics of M1 formation by pooled HLMs; type: in vitro ADME, human
How it was run: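 Initial-rate conditions (<20% substrate consumption). Pooled microsomes at 0.02 mg/ml with substrate from 0.05 μM upward, in 250 μl. Equilibrated 5 min at 37°C, started with NADPH, run 3 min. M1 measured by LC/MS/MS. Mean of duplicates fitted to Michaelis-Menten by nonlinear regression, with an Eadie-Hofstee plot; CLint = Vmax/Km.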

[11] = Incubation of DB289 with pooled human liver microsomes; type: in vitro ADME; settings: 15 μM DB289, 0.2 mg/ml HLMs, NADPH
How it was run: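 Pooled liver microsomes (50 donors, mixed gender) at 0.2 mg/ml with 15 μM substrate in a 1 ml mix, equilibrated 5 min at 37°C, then started with NADPH. Aliquots taken at 0, 5, 15, 30 and 120 min into ice-cold acetonitrile. LC/UV at 359 nm against an external 0.1–15 μM calibration; metabolites identified by retention time versus synthetic standards. Single determination; controls lacked NADPH, protein or substrate.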

[12] = target: T1, CYP2J2 (Homo sapiens, UniProt P51589); assay: DB289 consumption by recombinant CYP2J2; type: in vitro ADME; settings: 3.0 μM DB289, 50 pmol/ml P450, 15 min
T1 sequence (P51589 1-502): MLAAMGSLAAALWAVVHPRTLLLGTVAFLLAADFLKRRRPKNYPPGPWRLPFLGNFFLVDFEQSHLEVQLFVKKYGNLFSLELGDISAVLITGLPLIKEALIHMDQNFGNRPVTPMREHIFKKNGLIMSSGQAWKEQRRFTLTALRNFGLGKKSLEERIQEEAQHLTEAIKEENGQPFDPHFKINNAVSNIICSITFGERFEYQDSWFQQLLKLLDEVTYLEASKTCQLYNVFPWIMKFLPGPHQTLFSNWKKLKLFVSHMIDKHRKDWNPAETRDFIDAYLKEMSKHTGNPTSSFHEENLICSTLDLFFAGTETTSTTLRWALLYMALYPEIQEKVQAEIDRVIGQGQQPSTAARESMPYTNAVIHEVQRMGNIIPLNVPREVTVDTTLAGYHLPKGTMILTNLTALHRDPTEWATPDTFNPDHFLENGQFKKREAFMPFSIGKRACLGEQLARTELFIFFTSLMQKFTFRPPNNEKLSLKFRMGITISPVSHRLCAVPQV
How it was run: as §2

[13] = target: T2, CYP4A11 (Homo sapiens, UniProt Q02928); assay: DB289 consumption by recombinant CYP4A11; type: in vitro ADME; settings: 3.0 μM DB289, 50 pmol/ml P450, 15 min
T2 sequence (Q02928 5-519): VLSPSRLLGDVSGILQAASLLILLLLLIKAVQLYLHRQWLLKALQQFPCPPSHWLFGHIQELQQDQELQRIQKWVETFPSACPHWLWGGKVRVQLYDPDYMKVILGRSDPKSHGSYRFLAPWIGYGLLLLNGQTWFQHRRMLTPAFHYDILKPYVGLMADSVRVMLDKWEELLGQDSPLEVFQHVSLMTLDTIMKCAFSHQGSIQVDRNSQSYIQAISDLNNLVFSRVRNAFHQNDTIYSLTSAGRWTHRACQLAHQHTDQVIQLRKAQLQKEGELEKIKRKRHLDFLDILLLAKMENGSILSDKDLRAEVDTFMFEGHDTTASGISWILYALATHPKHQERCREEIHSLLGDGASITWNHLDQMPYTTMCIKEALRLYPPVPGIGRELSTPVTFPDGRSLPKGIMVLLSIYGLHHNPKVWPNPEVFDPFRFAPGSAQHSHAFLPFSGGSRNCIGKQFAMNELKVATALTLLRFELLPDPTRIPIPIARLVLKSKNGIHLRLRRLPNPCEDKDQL

[14] = target: T2, CYP4A11; assay: Inhibition of P450 activities by DB289: lauric acid 12-hydroxylation; type: in vitro ADME; settings: 3.0 μM DB289, pooled HLMs 0.25 mg/ml
How it was run: (§3)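 Test compound (3.0 μM) was preincubated 0 and 15 min with pooled microsomes (0.25 mg/ml) and 2 mM NADPH (final concentrations). A P450-selective marker substrate was then added and marker activity measured. Reference selective chemical inhibitors were run for comparison (none for CYP4A11). Solvent-only controls.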

[15] = DB289 metabolism by heat-inactivated human liver microsomes; type: in vitro ADME; settings: 60°C for 90 s; data not shown
How it was run: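 Human liver microsomes were heated at 60°C for 90 s before incubation to inactivate flavin monooxygenase. Then used in standard NADPH incubations (pH 7.4 phosphate, MgCl2, 37°C) to test FMO contribution to substrate metabolism.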

[16] = target: CYP2C9 (Homo sapiens, UniProt P11712); assay: DB289 consumption by recombinant CYP2C9; type: in vitro ADME; settings: 3.0 μM DB289, 100 pmol/ml P450, 15 min
Sequence of CYP2C9 (P11712 whole entry): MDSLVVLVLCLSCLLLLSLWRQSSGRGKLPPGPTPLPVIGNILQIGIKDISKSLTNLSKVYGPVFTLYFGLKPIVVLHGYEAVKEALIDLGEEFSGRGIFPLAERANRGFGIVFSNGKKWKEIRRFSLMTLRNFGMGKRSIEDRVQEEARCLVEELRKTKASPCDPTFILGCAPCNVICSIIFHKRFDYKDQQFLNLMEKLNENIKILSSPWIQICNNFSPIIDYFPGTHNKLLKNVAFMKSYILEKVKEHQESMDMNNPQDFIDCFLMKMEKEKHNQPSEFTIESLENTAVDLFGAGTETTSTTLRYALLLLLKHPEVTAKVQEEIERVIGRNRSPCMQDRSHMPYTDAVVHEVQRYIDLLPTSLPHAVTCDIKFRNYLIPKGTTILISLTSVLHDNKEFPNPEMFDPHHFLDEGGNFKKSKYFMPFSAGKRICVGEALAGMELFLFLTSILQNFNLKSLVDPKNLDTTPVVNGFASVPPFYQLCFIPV
How it was run: as §1

[17] = test system: CYP3A4/5; assay: Inhibition of P450 activities by DB289: testosterone 6β-hydroxylation; type: in vitro ADME, human; settings: 3.0 μM DB289, pooled HLMs 0.25 mg/ml
How it was run: as §3

Sequence of CYP2C19 (P33261 whole entry): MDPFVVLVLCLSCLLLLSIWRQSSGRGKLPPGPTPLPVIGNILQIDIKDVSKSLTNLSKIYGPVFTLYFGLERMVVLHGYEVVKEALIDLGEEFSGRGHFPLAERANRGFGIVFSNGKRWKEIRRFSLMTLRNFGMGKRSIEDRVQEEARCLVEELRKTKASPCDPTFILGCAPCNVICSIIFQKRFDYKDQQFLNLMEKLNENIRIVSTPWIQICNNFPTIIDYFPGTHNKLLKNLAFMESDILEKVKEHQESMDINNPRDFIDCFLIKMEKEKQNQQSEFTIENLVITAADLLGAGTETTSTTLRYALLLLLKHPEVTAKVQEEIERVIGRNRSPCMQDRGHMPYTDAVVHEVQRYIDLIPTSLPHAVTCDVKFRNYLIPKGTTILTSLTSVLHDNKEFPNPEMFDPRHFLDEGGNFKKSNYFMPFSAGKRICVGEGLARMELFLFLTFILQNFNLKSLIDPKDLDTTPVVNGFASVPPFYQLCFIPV

percentage of substrate consumed [1]: less than 5% | percentage of substrate consumed [2]: 82% | variation of rate of DB289 consumption among 10 individual HLMs [3]: 4 fold | percentage of substrate consumed [4]: 46% | metabolism of DB289 by recombinant human FMO3 [5]: did not show any detectable metabolism | percentage of substrate consumed [6]: 7% | percentage of substrate consumed [7]: less than 5% | percentage of substrate consumed [8]: 61% | percentage of substrate consumed [9]: less than 5% | Vmax ([10]; DB289 O-demethylation in HLMs): 3770 pmol/min/mg protein | Vmax ([10]; M1 formation, 0.02 mg/ml HLM, 3 min): 3.8 nmol/min/mg protein | Vmax ([10]; M1 formation, 0.02 mg/ml HLM, 3 min, total P450): 10.5 nmol/min/nmol P450 | half-life in pooled HLM [11]: 12 min | time by which DB289 was completely consumed [11]: ≤ 120 min | percentage of substrate consumed [12]: 85% | percentage of substrate consumed [13]: less than 5% | inhibition of CYP4A11 activity [14]: minimal to no inhibition | effect of heat inactivation of microsomes on DB289 metabolism [15]: did not impede DB289 metabolism | percentage of substrate consumed [16]: less than 5% | inhibition of CYP3A activity [17]: minimal to no inhibition
Compound: CON=C(N)c1ccc(-c2ccc(-c3ccc(C(N)=NOC)cc3)o2)cc1 [DB289, 2,5-bis(4-amidinophenyl)furan-bis-O-methylamidoxime]
